System: L6
Assay: Activation of AMPK in rat L6 cells assessed as phosphorylated protein level at 40 uM after 30 mins by Western blot analysis relative to arctigenin
Assay type: cell-based
Method in brief: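 L6 myoblasts kept in DMEM + 10% FBS at 37 °C, 5% CO2, then differentiated to myotubes in DMEM + 2% horse serum once 90% confluent. Cells exposed to 40 µM compound for 30 min. Lysates (Tris-HCl pH 7.5, NaCl, Na3VO4, Triton X-100, protease inhibitors) immunoblotted for phospho-AMPK and total AMPK by chemiluminescence. Band intensity × area normalized to total AMPK; three independent experiments.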

| SMILES | fold change (FC) |
| --- | --- |
| COc1cccc(C(=O)Oc2ccc(C[C@H]3C(=O)OC[C@@H]3Cc3ccc(OC)c(OC)c3)cc2OC)c1 | 0.64 |
| COc1ccccc1CCOc1ccc(C[C@H]2C(=O)OC[C@@H]2Cc2ccc(OC)c(OC)c2)cc1OC | 0.32 |
| COc1ccc(C[C@H]2COC(=O)[C@@H]2Cc2ccc(OCCc3ccc(C(C)(C)C)cc3)c(OC)c2)cc1OC | 0.09 |
| COc1ccc(CC(=O)Oc2ccc(C[C@H]3C(=O)OC[C@@H]3Cc3ccc(OC)c(OC)c3)cc2OC)cc1OC | 0.69 |
| COc1cc(C[C@H]2COC[C@@H]2Cc2ccc(OC)c(OC)c2)ccc1O | 0.49 |
| COc1ccc(C[C@H]2COC(=O)[C@@H]2Cc2ccc(OC(=O)C3CC3)c(OC)c2)cc1OC | 0.62 |
| COc1ccc(C[C@H]2COC(=O)[C@@H]2Cc2ccc(OCCc3ccc(Cl)cc3)c(OC)c2)cc1OC | 0.26 |
| CCCC(=O)Oc1ccc(C[C@H]2COC[C@@H]2Cc2ccc(OC)c(OC)c2)cc1OC | 0.25 |
| COc1ccc(C[C@H]2COC[C@@H]2Cc2ccc(OC(=O)c3ccc(OC)c(OC)c3)c(OC)c2)cc1OC | 0.82 |
| COc1ccc(C[C@H]2COC(=O)[C@@H]2Cc2ccc(OCCc3ccc4c(c3)OCO4)c(OC)c2)cc1OC | 0.28 |
| COc1ccc(C[C@H]2COC(=O)[C@@H]2Cc2ccc(OCCc3ccc(F)cc3)c(OC)c2)cc1OC | 0.35 |
| COc1cccc(CCOc2ccc(C[C@H]3COC[C@@H]3Cc3ccc(OC)c(OC)c3)cc2OC)c1 | 1.33 |
| COc1ccc(C[C@H]2COC(=O)[C@@H]2Cc2ccc(OC(=O)c3cccnc3)c(OC)c2)cc1OC | 0.87 |
| CCCCC(=O)Oc1ccc(C[C@H]2C(=O)OC[C@@H]2Cc2ccc(OC)c(OC)c2)cc1OC | 1.16 |
| COc1ccc(C[C@H]2COC[C@@H]2Cc2ccc(OCCc3ccc(F)c(F)c3)c(OC)c2)cc1OC | 0.91 |
| CCCC(=O)Oc1ccc(C[C@H]2C(=O)OC[C@@H]2Cc2ccc(OC)c(OC)c2)cc1OC | 0.94 |
| CCC(=O)Oc1ccc(C[C@H]2C(=O)OC[C@@H]2Cc2ccc(OC)c(OC)c2)cc1OC | 0.92 |
| COc1ccc(C[C@H]2COC(=O)[C@@H]2Cc2ccc(OC(=O)c3ccc(F)cc3)c(OC)c2)cc1OC | 0.63 |
| CCc1cncc(CCOc2ccc(C[C@H]3COC[C@@H]3Cc3ccc(OC)c(OC)c3)cc2OC)c1 | 0.64 |
| COc1cccc(CCOc2ccc(C[C@H]3C(=O)OC[C@@H]3Cc3ccc(OC)c(OC)c3)cc2OC)c1 | 0.69 |
| COc1ccc(CCOc2ccc(C[C@H]3COC[C@@H]3Cc3ccc(OC)c(OC)c3)cc2OC)cc1OC | 1.45 |

| SMILES | fold change (FC) |
| --- | --- |
| COc1ccc(C(=O)Oc2ccc(C[C@H]3C(=O)OC[C@@H]3Cc3ccc(OC)c(OC)c3)cc2OC)cc1 | 0.46 |
| COc1ccc(CCCOc2ccc(C[C@H]3C(=O)OC[C@@H]3Cc3ccc(OC)c(OC)c3)cc2OC)cc1OC | 0.71 |
| COc1ccc(C[C@H]2COC(=O)[C@@H]2Cc2ccc(OCCc3ccccc3)c(OC)c2)cc1OC | 0.2 |
| COc1ccc(C(=O)Oc2ccc(C[C@H]3COC[C@@H]3Cc3ccc(OC)c(OC)c3)cc2OC)cc1 | 0.25 |
| COc1ccc(CC(=O)Oc2ccc(C[C@H]3COC[C@@H]3Cc3ccc(OC)c(OC)c3)cc2OC)cc1OC | 0.83 |
| COc1ccc(C[C@H]2COC[C@@H]2Cc2ccc(OCCc3ccc(Cl)cc3)c(OC)c2)cc1OC | 0.79 |
| COc1ccc(CCCOc2ccc(C[C@H]3COC[C@@H]3Cc3ccc(OC)c(OC)c3)cc2OC)cc1OC | 0.97 |
| COc1ccc(C[C@H]2COC[C@@H]2Cc2ccc(OC(=O)c3ccc(F)cc3)c(OC)c2)cc1OC | 0.37 |
| COc1ccc(C[C@H]2COC[C@@H]2Cc2ccc(OC(=O)c3cccnc3)c(OC)c2)cc1OC | 0.71 |
| COc1cc(CCOc2ccc(C[C@H]3C(=O)OC[C@@H]3Cc3ccc(OC)c(OC)c3)cc2OC)cc(OC)c1 | 0.73 |
| COc1ccc(C[C@H]2COC(=O)[C@@H]2Cc2ccc(OCCc3ccccc3Cl)c(OC)c2)cc1OC | 0.24 |
| COc1ccc(C[C@H]2COC(=O)[C@@H]2Cc2ccc(OC(=O)c3ccco3)c(OC)c2)cc1OC | 0.69 |
| COc1ccc(C[C@H]2COC(=O)[C@@H]2Cc2ccc(OC(=O)CC(C)C)c(OC)c2)cc1OC | 0.48 |
| COc1ccc(C[C@H]2COC[C@@H]2Cc2ccc(OC(C)=O)c(OC)c2)cc1OC | 0.26 |
| COc1ccc(C[C@H]2COC[C@@H]2Cc2ccc(OCCc3cc(OC)c(OC)c(OC)c3)c(OC)c2)cc1OC | 1.25 |
| COc1ccc(COc2ccc(C[C@H]3C(=O)OC[C@@H]3Cc3ccc(OC)c(OC)c3)cc2OC)cc1OC | 0.36 |
| COc1ccc(C[C@H]2COC[C@@H]2Cc2ccc(OCCc3ccc(F)cc3)c(OC)c2)cc1OC | 0.97 |
| COc1ccc(C[C@H]2COC[C@@H]2Cc2ccc(OCC(=O)c3ccc(OC)c(OC)c3)c(OC)c2)cc1OC | 0.66 |
| CCOc1ccc(CCOc2ccc(C[C@H]3C(=O)OC[C@@H]3Cc3ccc(OC)c(OC)c3)cc2OC)cc1OCC | 0.34 |
| COc1ccc(CCOc2ccc(C[C@H]3C(=O)OC[C@@H]3Cc3ccc(OC)c(OC)c3)cc2OC)cc1OC | 0.93 |
| COc1ccc(C[C@H]2COC[C@@H]2Cc2ccc(OC(=O)c3ccco3)c(OC)c2)cc1OC | 0.41 |

| SMILES | fold change (FC) |
| --- | --- |
| COc1ccc(CCOc2ccc(C[C@H]3C(=O)OC[C@@H]3Cc3ccc(OC)c(OC)c3)cc2OC)cc1 | 0.32 |
| COc1ccc(C[C@H]2COC(=O)[C@@H]2Cc2ccc(OC(=O)c3ccc(C)cc3)c(OC)c2)cc1OC | 0.46 |
| COc1ccc(CCOc2ccc(C[C@H]3COC[C@@H]3Cc3ccc(OC)c(OC)c3)cc2OC)cc1 | 0.9 |
| COc1ccc(C[C@H]2COC(=O)[C@@H]2Cc2ccc(OC(=O)c3ccccc3)c(OC)c2)cc1OC | 0.81 |
| COc1cc(CCOc2ccc(C[C@H]3COC[C@@H]3Cc3ccc(OC)c(OC)c3)cc2OC)cc(OC)c1 | 0.68 |
| COc1ccc(C[C@H]2COC(=O)[C@@H]2Cc2ccc(OC(C)=O)c(OC)c2)cc1OC | 1.11 |
| COc1ccc(C[C@H]2COC[C@@H]2Cc2ccc(OC(=O)C3CCCCC3)c(OC)c2)cc1OC | 0.23 |
| COc1ccc(C[C@H]2COC(=O)[C@@H]2Cc2ccc(OCCc3ccccc3F)c(OC)c2)cc1OC | 0.34 |
| CCOc1ccc(C[C@H]2C(=O)OC[C@@H]2Cc2ccc(OC)c(OC)c2)cc1OC | 0.14 |
| COc1ccc(C[C@H]2COC(=O)[C@@H]2Cc2ccc(OC(C)C)c(OC)c2)cc1OC | 0.2 |
| COc1ccc(C[C@H]2COC(=O)[C@@H]2Cc2ccc(OCCc3cc(OC)c(OC)c(OC)c3)c(OC)c2)cc1OC | 0.57 |
| COc1ccc(C[C@H]2COC[C@@H]2Cc2ccc(OC(=O)CC(C)C)c(OC)c2)cc1OC | 0.25 |
| COc1ccc(C[C@H]2COC(=O)[C@@H]2Cc2ccc(OC(=O)c3ccc(OC)c(OC)c3)c(OC)c2)cc1OC | 0.3 |
| COc1ccc(C[C@H]2COC(=O)[C@@H]2Cc2ccc(OC(=O)CC(C)(C)C)c(OC)c2)cc1OC | 0.32 |
| COc1ccc(C[C@H]2COC(=O)[C@@H]2Cc2ccc(OC(=O)C(C)C)c(OC)c2)cc1OC | 0.82 |
| COc1cccc(C(=O)Oc2ccc(C[C@H]3COC[C@@H]3Cc3ccc(OC)c(OC)c3)cc2OC)c1 | 0.82 |
| COCCOc1ccc(C[C@H]2C(=O)OC[C@@H]2Cc2ccc(OC)c(OC)c2)cc1OC | 0.17 |
| C/C=C/C(=O)Oc1ccc(C[C@H]2C(=O)OC[C@@H]2Cc2ccc(OC)c(OC)c2)cc1OC | 0.86 |
| COc1ccc(C[C@H]2COC[C@@H]2Cc2ccc(OCCc3cccnc3)c(OC)c2)cc1OC | 0.81 |
